Data set [1] can be described thus: Antiviral activity against Human coronavirus 229E infected in human embryonic lung fibroblast cells assessed as reduction in virus-induced cytopathic effect incubated for 5 days by MTS cell viability assay. It is filed as functional, cell-based. The note with it: 120 h. A digest of the protocol:
(§1)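 Confluent HEL cell cultures given serial compound dilutions together with HCoV-229E at MOI 100 and held 5 days at 35 °C. Virus-induced CPE was scored by microscopy. MTS reagent was then added and absorbance at 490 nm read 24 h later. EC50 was taken from the MTS or microscopic read-out and CC50 from MTS. SI = CC50/EC50, both by MTS. Mean ± SEM of three independent experiments.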

For data set [2], the system named is Human adenovirus 2. Kind of data set: Antiviral activity against Adenovirus. The data set is classed as functional.
For data set [3], the system named is Respiratory syncytial virus. Kind of data set: Antiviral activity against Respiratory syncytial virus. It is filed as functional, organism-based.
Data set [4] relates to Yellow fever virus. Briefly: Antiviral activity against Yellow fever virus. The data set is classed as functional, organism-based.
Data set [5] has as its system Vaccinia virus. Briefly: Antiviral activity against Vaccinia virus. The data set is classed as functional, organism-based. The note with it: Orthopoxvirus vaccinia.
Data set [6] has as its system Human respirovirus 3. Briefly: Antiviral activity against Parainfluenza-3 virus. It is filed as functional, organism-based.
Data set [7] has as its system Vesicular stomatitis virus. Kind of data set: Antiviral activity against Vesicular stomatitis virus. The data set is classed as functional, organism-based.
Data set [8] can be described thus: Cytotoxicity against mock-infected human embryonic lung fibroblast cells incubated for 5 days by MTS assay. The data set is classed as cell-based. The note with it: time 5 day. Put shortly:
as §1
For orientation: Tetrazolium assays rely on reduction of a dye to a coloured formazan, in cell work by metabolically active cells.

In data set [9] the test system is Reovirus sp. Kind of data set: Antiviral activity against Reovirus-1. The data set is classed as functional, organism-based.
Data set [10] has as its system Punta Toro virus. Briefly: Antiviral activity against Punta Toro virus. It is filed as functional, organism-based.
The test system of data set [11] is Human immunodeficiency virus. Kind of data set: Antiviral activity against HIV. The data set is classed as functional, organism-based.
The test system of data set [12] is Fibroblast. Kind of data set: Inhibition of nsp15 K60R drug-resistant mutant in Human coronavirus 229E infected in human embryonic lung fibroblast cells assessed as reduction in virus yield. It is filed as cell-based. Put shortly: (§2)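 Virus yield assay in confluent HEL cells. Serial compound dilutions were added, and cells were infected at MOI 100 with wild-type, EndoU-deficient (H250A nsp15) or passage-selected (K60R or T66I nsp15) HCoV-229E. After 4 h at 35 °C, the inoculum was removed and compound re-added. Supernatant was lysed at 3 days p.i. and N-gene RNA copies measured by one-step RT-qPCR. Results are fold reduction versus the no-compound control, from three independent experiments.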

Data set [13] concerns Sindbis virus. Briefly: Antiviral activity against Sindbis virus. The data set is classed as functional, organism-based.
Data set [14] has as its system SARS-CoV-2. Kind of data set: Antiviral activity against SARS-CoV-2 infected in eGFP expressing Vero E6 cells assessed as reduction in virus-induced cytopathic effect cells pretreated for 24 hrs measure after 4 days post infection by MTS cell viability assay. It is filed as functional, organism-based. The note with it: Severe acute respiratory syndrome coronavirus 2. Background: Damage to the host cells serves as the signal in cytopathic effect assays.

Data set [15] can be described thus: Selectivity index, ratio of CC50 for cytotoxicity against mock-infected human embryonic lung fibroblast cells incubated for 5 days by MTS assay to EC50 for antiviral activity against Human coronavirus 229E infected in human embryonic lung fibroblast cells assessed as reduction in virus-induced cytopathic effect incubated for 5 days by MTS cell viability assay. It is filed as toxicity, cell-based. The note with it: time 5 day, read-out: Ratio CC50/EC50. A digest of the protocol: as §1

In data set [16] the test system is Influenza A virus. Briefly: Antiviral activity against Influenza virus. It is filed as functional.
The nature of data set [17]: Antiviral activity against Human coronavirus 229E infected in human embryonic lung fibroblast cells assessed as reduction in virus-induced cytopathic effect incubated for 5 days by microscopy. The data set is classed as functional, cell-based. The note with it: 120 h. A digest of the protocol:
as §1

Data set [18] deals with Fibroblast. Kind of data set: Inhibition of nsp15 T66I drug-resistant mutant in Human coronavirus 229E infected in human embryonic lung fibroblast cells assessed as reduction in virus yield. The data set is classed as cell-based. A digest of the protocol: as §2
Data set [19] is described as follows: Antiviral activity against Human coronavirus 229E harboring reverse engineered EndoU-deficient H250A mutant infected in human embryonic lung fibroblast cells assessed as fold reduction in virus yield measured up to 40 uM. It is filed as functional. The note with it: dose microM <=40. Put shortly:
as §2

For data set [20], the system named is Coxsackievirus B4. Briefly: Antiviral activity against Coxsackie B4 virus. It is filed as functional, organism-based.
Data set [21] has as its target Replicase polyprotein 1ab (Human coronavirus 229E) (UniProt P0C6X1). Kind of data set: Inhibition of nsp15 in wild type Human coronavirus 229E infected in human embryonic lung fibroblast cells assessed as reduction in virus yield. The data set is classed as cell-based. Put shortly: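 Confluent HEL cells (or semiconfluent 16HBE) with serial compound dilutions, infected with wild-type HCoV-229E at MOI 100. After 4 h at 35 °C the inoculum was removed and compound re-added. Supernatants were taken at 3 days p.i., lysed, and heated 10 min at 75 °C. Three independent experiments.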

For data set [22] the target is unchanged. Kind of data set: Inhibition of nsp15 in Human coronavirus 229E infected in human embryonic lung fibroblast cells assessed as reduction in viral RNA synthesis at early stage of RNA synthesis at 15 uM treated 6 hrs post infection by RT-qPCR based time-of-addition assay. It is filed as cell-based. A digest of the protocol:
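Confluent HEL cells infected with HCoV-229E (MOI 100). Compound at 15 μM was added at -0.5 to 8 h p.i. At 16 h p.i. cells were washed with ice-cold PBS and lysed on ice, then heated 10 min at 75 °C and DNase-treated. Viral RNA was measured by one-step RT-qPCR against the N gene, using a plasmid standard for absolute copies. Values are relative to the no-compound virus control, from two independent experiments.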
A general note: Real-time PCR tracks product formation cycle by cycle.

Data set [23] has as its system Herpes simplex virus unknown type. Briefly: Antiviral activity against Herpes simplex virus. The data set is classed as functional.
Data set [24] deals with Replicase polyprotein 1ab (Human coronavirus 229E) (UniProt P0C6X1). Briefly: Inhibition of nsp15 in Human coronavirus 229E infected in human embryonic lung fibroblast cells assessed as reduction in viral RNA synthesis at early stage of RNA synthesis at 6.3 uM treated 6 hrs post infection by RT-qPCR based time-of-addition assay. The data set is classed as cell-based.

pEC50: −log10 of the molar value. The source made the active and inactive calls. The rule behind the calls is not given here.

Regarding `C=C(C)[C@@H]1CC[C@]2(C(=O)O)CC[C@]3(C)[C@H](CC[C@@H]4[C@@]5(C)Cc6nnn([C@@H](C)c7ccccc7)c6C(C)(C)[C@@H]5CC[C@]43C)[C@@H]12`, the negative logarithm of the EC50 (pEC50) (usually the EC50 on a negative log10 scale, so that one unit is a factor of ten) was 6.19 in data set [1] and 6.22 in [17]. The result in data set [2], in data set [3], in [4], in data set [5], in [6] and in data set [7] was inactive. The result in data set [9], in data set [10], in data set [11], in data set [13], in data set [16] and in data set [18] was inactive. The outcome in data set [20] and in data set [23] was inactive. Besides, half-maximal cytotoxicity in data set [8] (CC50 at 120 h) was put at 49 µM. Further, the EC99 (usually the point of the concentration-response curve where the effect stands at 99%) in data set [12] came out at 2.9 µM. The result in data set [14] and in data set [22] was Active. Further, the selectivity ratio at 120 h in data set [15] is 76. The figures for the “fold change (FC)” value in [19] and in data set [21] were 23 and 1480, respectively.
In the case of `N#C[C@@]1(c2ccc3c(N)ncnn23)O[C@H](CO)[C@@H](O)[C@H]1O` [GS-441524], the figures for the pEC50 in [1] and in [17] were 5.64 and 5.49, respectively. Moreover, the CC50 (in general, the concentration that lowers cell viability or growth by half) at 120 h in [8] is above 100 µM. For the same molecule, in data set [12], the EC99 is above 40 µM. Also, the selectivity ratio at 120 h in [15] was above 44. The outcome in [18] was Active.
Take `CC(C)[C@@H]1CC[C@]2(C(=O)O)CC[C@]3(C)[C@H](CC[C@@H]4[C@@]5(C)Cc6nnn([C@@H](C)c7ccccc7)c6C(C)(C)[C@@H]5CC[C@]43C)[C@@H]12`: the figures for the pEC50 in data set [1] and in [17] were 4.89 and 5.21, respectively. Moreover, the result in [2], in data set [3], in data set [4], in [5], in data set [6] and in [7] was inactive. Moreover, the outcome in [9], in data set [10], in data set [11], in data set [13], in data set [16] and in data set [20] was inactive. Further, the outcome in [23] was inactive. The molecule also returned a CC50 at 120 h in data set [8] above 99 µM. Also, in [14], the outcome was Active. Besides, in data set [15], the selectivity ratio at 120 h is above 7.6.
Regarding `CO/C1=C\C(C)=C\[C@@H](C)[C@@H](O)[C@@H](C)C/C(C)=C/C=C/[C@H](OC)[C@@H]([C@@H](C)[C@@H](O)[C@H](C)[C@@]2(O)C[C@@H](O)[C@H](C)[C@@H](C(C)C)O2)OC1=O`, in data set [24], the result was Active.
On to `C=C(C)[C@@H]1CC[C@]2(C(=O)O)CC[C@]3(C)[C@H](CC[C@@H]4[C@@]5(C)Cc6nnn(Cc7ccccc7)c6C(C)(C)[C@@H]5CC[C@]43C)[C@@H]12`, for which the results for the negative-log EC50 (pEC50) in data set [1] and in [17] were 6.07 and 6.15, respectively. Moreover, the outcome in data set [2], in data set [3], in data set [4], in [5], in [6] and in data set [7] was inactive. For the same molecule, the result in data set [9], in [10], in data set [11], in data set [13], in data set [16] and in [20] was inactive. The outcome in [23] was inactive. The CC50 at 120 h in data set [8] is 12 µM. In addition, the selectivity ratio at 120 h in data set [15] was 14.

Source of the values: ChEMBL document CHEMBL4808183, “Betulonic Acid Derivatives Interfering with Human Coronavirus 229E Replication via the nsp15 Endoribonuclease” (J Med Chem, 2021).
